Only some compounds are listed: those with a hit (about 1.9% of all), similar ones and a draw of the others.
p-CIP stab down: lowers stability of the mouse p/CIP coactivator protein; actives 0.01% (n = 290,000); F442A p/CIP-EGFP cells, EGFP fluorescence, 16 h; Q05BA5; decrease of EGFP signal, % at 10 µM;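 active = EGFP signal decrease of at least 30% at 10 µM or well 3 SD below plate mean, unless failing retest; inactive = the rest, including hits failing retest or dose response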
Fh CTSL1 inh: counter-screen for PFM18AAP inhibitors: inhibitors of F. hepatica cathepsin L1; recombinant F. hepatica cathepsin L1, Z-Leu-Arg-MCA fluorescence; inhibition, % at 5.96 µM; actives 0.49% (n = 300,000); AID 1906;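 active = inhibition above the mean of all tested compounds plus 3 SD, set per screening campaign, cut at about 17% in these data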;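 also: 0% = plate median of test compound wells and 100% = 1 µM Z-Phe-Ala-diazomethylketone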
IMP-1 inhibitor: inhibitors of Pseudomonas aeruginosa IMP-1 metallo-beta-lactamase. purified IMP-1, nitrocefin hydrolysis, epi-absorbance fluorescence. inhibition, % at 5.6 µM. AID 1556. actives 0.45% (n = 290,000);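 active = inhibition above the mean plus 3 SD of all compounds in the same screening run, cut at about 4.5% in these data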;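 also: 0% = IMP-1 with DMSO and 100% = DMSO wells lacking enzyme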
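System: purified recombinant IMP-1 beta-lactamase. Medium: Zinc- and detergent-supplemented HEPES buffer, pH 7.1. Compound: one 5.6 µM dose […]. Schedule: 15 min preincubation plus 25 min reaction at 25 °C. Technique: Epi-absorbance fluorescence, 480 nm excitation, 530 nm emission.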
SUMO HTRF inh: inhibitors of human SUMOylation (UBC9). P63279. HTRF SUMOylation assay, SAE1/SAE2 + UBC9, in vitro. inhibition, % at 35 µM. actives 0.36% (n = 290,000). AID 2006; in the data active = inhibition above about 50%, passing the limit was not always enough
T cell modulator: modulates CD8 T cell binding to vesicles; response (vesicle binding), % at 7 µM; actives 0.068% (n = 330,000); 2C CD8+ T cell-vesicle binding, flow cytometry; active compounds read low;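 active = response, share of CD8 T cells binding vesicles, and their 90th percentile fluorescence all below set limits, cut at about 80% in these data, passing the limit was not always enough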;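 also: values below 100% mean blocked vesicle binding to the CD8+ T cells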
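Assay system – 2C mouse CD8+ T cells · Also added – QL9-loaded Drosophila micro-vesicles · Timing – Cell–vesicle co-incubation 1.5 h at 37 °C, staining 20 min on ice · Signal – flow cytometry of vesicle-bound cells · Measure – percent CD8+ FL2 mean versus row control · Controls – Peptide-free naked vesicles (low) and QL9 vesicles with 0.7% DMSO vehicle (high)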
VIM-2 inh: inhibitors of Pseudomonas aeruginosa VIM-2 metallo-beta-lactamase | purified VIM-2, nitrocefin hydrolysis, epi-absorbance fluorescence | inhibition, % at 5.6 µM | actives 0.89% (n = 290,000) | AID 1527;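 active = inhibition above the mean of all tested compounds plus 3 SD, cutoff set per screening run, cut at about 7.5% in these data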;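 also: red hydrolysis product quenches plate fluorescence so inhibitors raise well fluorescence; 0% = enzyme with DMSO and 100% = DMSO without enzyme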
Numbers without * were called inactive; i = inactive; · = no result given.

SMILES | p-CIP stab down | Fh CTSL1 inh | IMP-1 inhibitor | SUMO HTRF inh | T cell modulator | VIM-2 inh
CCOC(=O)c1c(NC(=O)COC(=O)c2cnccn2)sc(C(=O)NC)c1C | · | -8 | · | · | 202 | ·
O=C(O)c1ccc(N2C(=O)/C(=C/C=C/c3ccccc3)SC2=S)cc1 | -14 | 1 | -1 | 2 | 524 | -2
CN(Cc1ccccc1)C(=O)C1CCN(S(=O)(=O)c2ccc3nc4c(c(C(=O)O)c3c2)CCCC4)CC1 | -6 | 4 | 5.5* | 7 | i | 1
C=CCn1c(=O)[nH]c2nc3cc(N=CN(C)C)c(C)cc3nc2c1=O | -26 | 4 | 2 | 29 | 107 | 5
O=C1C(Nc2ccc(O)cc2)=C/C(=N/S(=O)(=O)c2cccs2)c2ccccc21 | · | · | -4 | 48 | · | 0
Cc1sc2nc(CSc3cccc(C(F)(F)F)c3)[nH]c(=O)c2c1C | -10 | 4 | -3 | 19 | 379 | 0
CCCn1c(C(C)Nc2nc(-c3cccc(Br)c3)cs2)nc2ccccc21 (stereo not given) | -8 | -1 | -1 | -6 | 350 | 7.9*
Cc1ccccc1-n1c(C)n[nH]c1=S | -8 | 3 | -3 | 5 | 260 | 5
Cc1cc2nc3c(=O)[nH]c(=S)[nH]c3nc2cc1NC(=O)C(F)(F)F | -70 | 8 | 1 | 60* | 212 | -4
O=C(O)Cn1cc(/C=C2/SC(=O)N(CC(=O)N3CCCCCC3)C2=O)c2ccccc21 | -3 | 0 | -1 | -18 | 484 | 3
CN(C(=O)COC(=O)c1cccc(NS(=O)(=O)c2ccc(F)c(F)c2)c1)C1CCS(=O)(=O)C1 (stereo not given) | 8 | -2 | -1 | -8 | 19* | -1
O=C(N[C@H]1C/C=C\C[C@@H](CC(=O)N(CCO)Cc2ccccc2)C(=O)N2CCC[C@@H]2COC1=O)OCC1c2ccccc2-c2ccccc21 | · | · | · | · | 0.0* | ·
Cc1ccc(-c2ccc(/C=N/n3cnnc3)o2)cc1 | -2 | 2 | -2 | 18 | i | -1
CCCNc1cc(C)c(C#N)c2nc3ccccc3n12 | -15 | 1 | -3 | 28 | 304 | 4
C=CCN1CN(S(=O)(=O)c2cccc(Cl)c2)c2nc3ccccc3nc21 | 0 | 17* | -2 | 11 | 202 | -2
O=c1[nH]c(=S)[nH]c2nc(-c3ccccc3)cnc12 | · | 5 | · | · | 414 | ·
COC(=O)c1ccc2[nH]c([C@H](C)O)c([C@H](C)O)c2c1 | -3 | -2 | 4.7* | 8 | 196 | 5
COc1ccc(CC(=O)NNC(=O)c2c(-c3ccccc3Cl)noc2C)cc1OC | -7 | -2 | 0 | 19 | 193 | -1
Oc1ccc(Cl)cc1CNc1nccs1 | -2 | 3 | 8.4* | 20 | 130 | 2
Nc1ccc2nn(-c3cccc4ccccc34)nc2c1 | -6 | -4 | -2 | 58* | 332 | -2
COc1cc(-c2ccc3c(=O)c4ccccc4n(C)c3c2)cc(OC)c1OC | 10 | 3 | -1 | -3 | 104 | 12*
Cc1ccccc1Nc1cccc2nonc12 | -9 | 4 | -3 | 92* | 263 | -3
Cc1cccc(C)c1OCC(=O)OC/C(O)=C(\C#N)c1nc2ccccc2[nH]1 | -14 | -1 | -2 | 9 | 350 | 4
Cc1ccccc1C(=O)NC(CC(C)C)C(=O)OCc1cc(=O)n2cc(Br)ccc2n1 (stereo not given) | 4 | 27* | -2 | -2 | i | -4
C(=N\Nc1ncnc2sc3c(c12)CCC3)/c1cccs1 | 6 | 7 | -1 | 0 | 669 | 2
SMILES | p-CIP stab down | Fh CTSL1 inh | IMP-1 inhibitor | SUMO HTRF inh | T cell modulator | VIM-2 inh
C#CCOc1c(Cl)cc(/C=N/NC(N)=S)cc1OCC | -10 | 80* | -2 | -1 | 138 | -4
CC(=O)c1sc2nc(-c3ccco3)ccc2c1N | -4 | 8 | 0 | 70* | i | 2
Nc1ccccc1C(=O)NCC1(c2ccccc2)CCCC1 | 0 | 18* | -2 | 10 | 330 | -2
COc1cc(C(=O)NCC(=O)Nc2ccc(F)c(F)c2)ccc1OCC(=O)N1CCOCC1 | · | 20* | · | · | 192 | ·
CCN1C(=O)C(CC(=O)Nc2c(C)cccc2C)Nc2cc(S(=O)(=O)N(C)C)ccc21 (stereo not given) | -10 | 2 | -2 | 9 | i | -3
CSCCC(NC(=O)C1CCC(C)CC1)C(=O)O (stereo not given) | -1 | 1 | -4 | 8 | 338 | -6
Cn1c(-c2cc3ccc(OC(=O)C(C)(C)C)cc3oc2=O)nc2ccccc21 | -22 | -2 | -3 | 24 | i | -3
CCOC(=O)c1c(NC(=O)C2CCCCC2)sc2c1CCN(C(C)C)C2 | 0 | 0 | -3 | 0 | i | -3
CC1(c2ccc3ccccc3c2)NC(=O)N(CC(=O)Nc2ncccc2O)C1=O (stereo not given) | · | · | · | · | 338 | ·
Cn1c(=O)c2c(-c3ccccc3)n(-n3cnnc3)cc2n(C)c1=O | -39 | 25* | -2 | 34 | 213 | 0
C=CCN(C(=O)CSC1=NC(=O)CN1C(C)=O)c1nc(C)c(-c2ccccc2)s1 | 7 | 19* | -2 | -7 | 309 | -5
Cc1onc(C(=O)Nc2sc3c(c2C#N)CCCC3)c1[N+](=O)[O-] | -5 | 23* | -2 | -3 | 720 | -2
CC(C)(C)OC1NS(=O)(=O)OCC1NCOC(Cl)(Cl)Cl (stereo not given) | -7 | 17* | -5 | 19 | 275 | -3
COc1ccc(C(=O)OCC(=O)NC(=O)NC2CCCC2)cc1OC | · | · | · | · | 959 | ·
Cc1ccc(S(=O)(=O)CNC(=O)c2ccccc2)cc1 | -7 | 36* | -6 | -4 | 222 | -2
CN=C(NC1CCCCC1)c1ccc(Cl)cc1 | -5 | 1 | 0 | 13 | 229 | -3
COCCn1c(SCC(=O)c2ccc3c(c2)OCCO3)nnc1C(C)C | -25 | 18* | -3 | 3 | 494 | -1
Cn1c(C(=O)NCC2CCCO2)cc2c(=O)n3ccccc3nc21 (stereo not given) | -5 | 2 | -2 | 53* | 187 | 0
CN(C)C(=O)Cn1cnc2c(cnn2-c2ccc(F)cc2)c1=O | 3 | 4 | -1 | 11 | 226 | -2
Cc1cc(C)n2cc(CSCc3ccccc3)nc2n1 | 2 | 5 | -3 | 22 | 286 | 2
COc1ccc(/C=C2\CCc3c2nc2ccccc2c3C(=O)O)cc1OC | -12 | 6 | 2 | 29 | 540 | -1
O=C(/C=C/c1ccc(O)c(O)c1)O[C@H](Cc1ccc(O)c(O)c1)C(=O)O | -10 | · | · | 69* | · | ·
